ChEMBL document CHEMBL1157963, “Characterization of pentasaccharide glycosides from the roots of Ipomoea arborescens” (2006)
Values after ≈ are worked out from the molar mass of the structure shown.

Key:
Assay type in all cases: functional
Settings in all cases: read-out: ED50 (the source's name)
[1] = Cytotoxicity against human UISO-SQC1 cells
In short: (§1)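 Cultured human carcinoma lines were used: colon HCT-15, cervical UISO-SQC-1 and ovarian OVCAR-5. Cells were exposed to a series of concentrations of the purified glycosides, and the cell inhibitory concentration was determined. Maintenance and assay details follow an earlier procedure that is not given here.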

OVCAR-5 = experiment: Cytotoxicity against human OVCAR5 cells; in short: as §1
HCT-15 = experiment: Cytotoxicity against human HCT15 cells; in short: as §1

Compound | EC50 [1] [µg/mL] | EC50 (OVCAR-5) [µg/mL] | EC50 (HCT-15) [µg/mL]
C/C=C/C(=O)O[C@@H]1[C@@H](OC(=O)C(C)C(C)O)[C@@H](O[C@H]2O[C@H](CO)[C@@H](O)[C@H](O)[C@H]2O)[C@H](O[C@@H]2[C@@H](O)[C@@H](OC(=O)CCCCCCCCCCC)[C@H](O[C@@H]3[C@@H](O)[C@H]4OC(=O)CCCCCCCCCC(CCCCC)O[C@@H]5O[C@H](C)[C@@H](O)[C@H](O)[C@H]5O[C@H]4O[C@H]3C)O[C@H]2C)O[C@H]1C (some centres undefined) [MURUCIN 7] | > 5 | 4.5 (≈ 3.33 µM) | > 5
CCCCCCCCCCCC(=O)O[C@H]1[C@H](O[C@@H]2[C@@H](O)[C@H]3OC(=O)CCCCCCCCCC(CCCCC)O[C@@H]4O[C@H](CO)[C@@H](O)[C@H](O)[C@H]4O[C@H]3O[C@H]2C)O[C@@H](C)[C@H](O[C@@H]2O[C@@H](C)[C@H](OC(=O)CC)[C@@H](OC(=O)C(C)C(C)O)[C@H]2O[C@H]2O[C@H](CO)[C@@H](O)[C@H](O)[C@H]2O)[C@H]1O (some centres undefined) [ARBORESIN 3] | > 5 | > 5 | > 5
CCCCCCCCCCCC(=O)O[C@H]1[C@H](O[C@@H]2[C@@H](O)[C@H]3OC(=O)CCCCCCCCCC(CCCCC)O[C@@H]4O[C@H](CO)[C@@H](O)[C@H](O)[C@H]4O[C@H]3O[C@H]2C)O[C@@H](C)[C@H](O[C@@H]2O[C@@H](C)[C@H](OC(=O)CCC)[C@@H](OC(=O)C(C)C(C)O)[C@H]2O[C@H]2O[C@H](CO)[C@@H](O)[C@H](O)[C@H]2O)[C@H]1O (some centres undefined) [ARBORESIN 4] | > 5 | > 5 | > 5
CCCCCCCCCCCC(=O)O[C@H]1[C@H](O[C@@H]2[C@@H](O)[C@H]3OC(=O)CCCCCCCCCC(CCCCC)O[C@@H]4O[C@H](C)[C@@H](O)[C@H](O)[C@H]4O[C@H]3O[C@H]2C)O[C@@H](C)[C@H](O[C@@H]2O[C@@H](C)[C@H](O)[C@@H](O)[C@H]2O[C@H]2O[C@H](CO)[C@@H](O)[C@H](O)[C@H]2O)[C@H]1O (some centres undefined) [MURUCIN 9] | > 5 | 4 (≈ 3.38 µM) | > 5
C/C=C(\C)C(=O)O[C@@H]1[C@@H](OC(=O)C(C)C(C)O)[C@@H](O[C@H]2O[C@H](CO)[C@@H](O)[C@H](O)[C@H]2O)[C@H](O[C@@H]2[C@@H](O)[C@@H](OC(=O)CCCCCCCCCCC)[C@H](O[C@@H]3[C@@H](O)[C@H]4OC(=O)CCCCCCCCCC(CCCCC)O[C@@H]5O[C@H](C)[C@@H](O)[C@H](O)[C@H]5O[C@H]4O[C@H]3C)O[C@H]2C)O[C@H]1C (some centres undefined) [MURUCIN 8] | > 5 | > 5 | > 5
CCCCCCCCCCCC(=O)O[C@H]1[C@H](O[C@@H]2[C@@H](O)[C@H]3OC(=O)CCCCCCCCCC(CCCCC)O[C@@H]4O[C@H](CO)[C@@H](O)[C@H](O)[C@H]4O[C@H]3O[C@H]2C)O[C@@H](C)[C@H](O[C@@H]2O[C@@H](C)[C@H](OC(=O)C(C)CC)[C@@H](OC(=O)C(C)C(C)O)[C@H]2O[C@H]2O[C@H](CO)[C@@H](O)[C@H](O)[C@H]2O)[C@H]1O (some centres undefined) [ARBORESIN 5] | > 5 | > 5 | > 5
CCCCCCCCCCCC(=O)O[C@H]1[C@H](O[C@@H]2[C@@H](O)[C@H]3OC(=O)CCCCCCCCCC(CCCCC)O[C@@H]4O[C@H](CO)[C@@H](O)[C@H](O)[C@H]4O[C@H]3O[C@H]2C)O[C@@H](C)[C@H](O[C@@H]2O[C@@H](C)[C@H](OC(C)=O)[C@@H](OC(=O)C(C)C(C)O)[C@H]2O[C@H]2O[C@H](CO)[C@@H](O)[C@H](O)[C@H]2O)[C@H]1O (some centres undefined) [ARBORESIN 2] | > 5 | 4.2 (≈ 3.13 µM) | > 5
CCCCCCCCCCCC(=O)O[C@H]1[C@H](O[C@@H]2[C@@H](O)[C@H]3OC(=O)CCCCCCCCCC(CCCCC)O[C@@H]4O[C@H](CO)[C@@H](O)[C@H](O)[C@H]4O[C@H]3O[C@H]2C)O[C@@H](C)[C@H](O[C@@H]2O[C@@H](C)[C@H](O)[C@@H](OC(=O)C(C)C(C)O)[C@H]2O[C@H]2O[C@H](CO)[C@@H](O)[C@H](O)[C@H]2O)[C@H]1O (some centres undefined) [ARBORESIN 1] | > 5 | 5 (≈ 3.85 µM) | > 5
